The text below walks through data of ChEMBL document CHEMBL3259631, “Identification of the first potent, selective and bioavailable PPARα antagonist” (Bioorg Med Chem Lett, 2014).

For data set [1], the target named is T1, Peroxisome proliferator-activated receptor alpha (Homo sapiens, UniProt Q07869).
T1 sequence (Q07869 whole entry): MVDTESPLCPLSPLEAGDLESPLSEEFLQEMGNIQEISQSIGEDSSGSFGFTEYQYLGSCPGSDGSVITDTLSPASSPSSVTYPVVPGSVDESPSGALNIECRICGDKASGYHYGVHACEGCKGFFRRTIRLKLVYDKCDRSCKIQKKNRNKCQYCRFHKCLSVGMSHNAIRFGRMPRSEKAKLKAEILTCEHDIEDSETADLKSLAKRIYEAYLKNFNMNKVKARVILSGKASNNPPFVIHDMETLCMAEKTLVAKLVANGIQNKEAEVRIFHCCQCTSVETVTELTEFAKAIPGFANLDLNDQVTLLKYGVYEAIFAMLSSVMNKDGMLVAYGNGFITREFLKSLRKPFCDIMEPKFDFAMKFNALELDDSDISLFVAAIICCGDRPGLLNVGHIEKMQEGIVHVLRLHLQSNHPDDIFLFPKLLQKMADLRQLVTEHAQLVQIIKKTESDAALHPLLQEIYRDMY
Briefly: Antagonist activity at human PPAR-alpha assessed as inhibition of GW7647-induced effect after overnight incubation by cell-based luciferase reporter gene assay. A general note: A reporter such as luciferase makes a cellular process visible.

A short description of data set [2]: (§1) Metabolic stability in mouse plasma assessed as compound remaining at 1 uM after 24 hrs by LC-MS/MS analysis. The settings on record: read-out: Stability. Format: ADME, cell-free. The gist of the method: (§2)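 A 30 mM DMSO stock was diluted to 100 µM in acetonitrile, then spiked into thawed mouse plasma (1 µM final) and incubated at 37 °C. Aliquots were precipitated in acetonitrile containing buspirone, shaken 5 min and centrifuged at 4000g for 10 min. Supernatant was analysed by LC-MS/MS. Percent remaining = concentration at each time / t0 concentration × 100; mean of at least three experiments.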

Data set [3] in a line: Solubility of the compound in aqueous buffer at pH 7.4 after 24 hrs by LC-MS/MS analysis. Format: physicochemical. The gist of the method:
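Compound from a 10 mM DMSO stock was added to pH 7.4 buffer, vortexed 2 min, then shaken on an orbital shaker for 24 h at room temperature. Samples were then vacuum-filtered through a polycarbonate membrane before measurement.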

A short description of data set [4]: AUC in CD-1 mouse at 30 mg/kg, ip. The format is ADME, organism-based. The arrangement: dose 30 mg/kg, route intraperitoneal. The settings on record: plasma. The gist of the method: (§3)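 Mouse pharmacokinetics in CD1 mice given a single intraperitoneal dose of 30 mpk, formulated in saline or in 98% saline/2% tween.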
Data set [5] can be described thus: Cmax in CD-1 mouse at 30 mg/kg, ip after 1 hr. The format is ADME, organism-based. The arrangement: dose 30 mg/kg, route intraperitoneal. Particulars: in vivo. The method in brief:
as §3

In data set [6] the target is T2, Peroxisome proliferator-activated receptor delta (Homo sapiens, UniProt Q03181).
T2 sequence (Q03181 whole entry): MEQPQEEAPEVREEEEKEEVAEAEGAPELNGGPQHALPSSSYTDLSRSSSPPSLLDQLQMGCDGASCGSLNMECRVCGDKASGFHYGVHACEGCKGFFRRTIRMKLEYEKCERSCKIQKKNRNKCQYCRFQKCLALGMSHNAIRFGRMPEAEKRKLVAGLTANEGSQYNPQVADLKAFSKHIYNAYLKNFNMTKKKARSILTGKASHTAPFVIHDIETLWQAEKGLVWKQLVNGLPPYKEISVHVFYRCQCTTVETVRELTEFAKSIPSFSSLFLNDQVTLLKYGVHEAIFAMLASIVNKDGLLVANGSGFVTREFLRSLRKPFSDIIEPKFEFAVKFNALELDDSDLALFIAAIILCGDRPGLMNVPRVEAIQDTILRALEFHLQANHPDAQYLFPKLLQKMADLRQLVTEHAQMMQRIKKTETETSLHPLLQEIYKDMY
Briefly: Inhibition of human PPAR-delta.

Data set [7] concerns the target T3, Peroxisome proliferator-activated receptor gamma (Homo sapiens, UniProt P37231).
T3 sequence (P37231 whole entry): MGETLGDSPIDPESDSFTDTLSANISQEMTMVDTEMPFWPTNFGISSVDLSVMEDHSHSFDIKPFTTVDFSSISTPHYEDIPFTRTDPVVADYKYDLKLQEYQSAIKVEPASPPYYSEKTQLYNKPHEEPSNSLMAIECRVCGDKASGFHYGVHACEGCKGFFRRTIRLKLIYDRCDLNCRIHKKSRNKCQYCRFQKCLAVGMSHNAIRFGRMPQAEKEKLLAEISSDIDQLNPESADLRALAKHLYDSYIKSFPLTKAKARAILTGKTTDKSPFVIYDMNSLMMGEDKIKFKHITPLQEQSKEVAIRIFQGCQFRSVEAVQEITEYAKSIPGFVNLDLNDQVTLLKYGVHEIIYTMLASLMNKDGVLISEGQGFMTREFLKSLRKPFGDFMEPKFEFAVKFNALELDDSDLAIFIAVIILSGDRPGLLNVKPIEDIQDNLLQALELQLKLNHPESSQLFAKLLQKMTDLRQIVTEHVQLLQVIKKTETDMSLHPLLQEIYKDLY
Briefly: Inhibition of human PPAR-gamma.

For the next data set, the target named is Estrogen receptor beta (Homo sapiens, UniProt Q92731). Kind of data set: Inhibition of human estrogen receptor beta.
Chain of Estrogen receptor beta (Q92731 whole entry): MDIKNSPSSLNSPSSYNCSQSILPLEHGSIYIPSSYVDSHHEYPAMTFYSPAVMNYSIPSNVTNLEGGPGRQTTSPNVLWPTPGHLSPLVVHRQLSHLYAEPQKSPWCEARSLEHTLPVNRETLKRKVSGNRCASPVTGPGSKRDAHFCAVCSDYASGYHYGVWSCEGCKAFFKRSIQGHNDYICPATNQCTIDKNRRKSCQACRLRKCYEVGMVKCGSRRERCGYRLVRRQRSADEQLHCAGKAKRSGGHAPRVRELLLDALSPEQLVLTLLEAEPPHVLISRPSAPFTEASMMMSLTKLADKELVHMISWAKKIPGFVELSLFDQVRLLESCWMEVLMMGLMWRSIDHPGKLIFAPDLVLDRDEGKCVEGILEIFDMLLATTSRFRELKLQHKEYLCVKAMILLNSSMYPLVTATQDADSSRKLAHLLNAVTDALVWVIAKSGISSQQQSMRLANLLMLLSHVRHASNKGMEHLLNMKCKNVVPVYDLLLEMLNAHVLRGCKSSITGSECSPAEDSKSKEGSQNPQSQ
The target of the next data set is T4, Glucocorticoid receptor (Homo sapiens, UniProt P04150).
T4 sequence (P04150 whole entry): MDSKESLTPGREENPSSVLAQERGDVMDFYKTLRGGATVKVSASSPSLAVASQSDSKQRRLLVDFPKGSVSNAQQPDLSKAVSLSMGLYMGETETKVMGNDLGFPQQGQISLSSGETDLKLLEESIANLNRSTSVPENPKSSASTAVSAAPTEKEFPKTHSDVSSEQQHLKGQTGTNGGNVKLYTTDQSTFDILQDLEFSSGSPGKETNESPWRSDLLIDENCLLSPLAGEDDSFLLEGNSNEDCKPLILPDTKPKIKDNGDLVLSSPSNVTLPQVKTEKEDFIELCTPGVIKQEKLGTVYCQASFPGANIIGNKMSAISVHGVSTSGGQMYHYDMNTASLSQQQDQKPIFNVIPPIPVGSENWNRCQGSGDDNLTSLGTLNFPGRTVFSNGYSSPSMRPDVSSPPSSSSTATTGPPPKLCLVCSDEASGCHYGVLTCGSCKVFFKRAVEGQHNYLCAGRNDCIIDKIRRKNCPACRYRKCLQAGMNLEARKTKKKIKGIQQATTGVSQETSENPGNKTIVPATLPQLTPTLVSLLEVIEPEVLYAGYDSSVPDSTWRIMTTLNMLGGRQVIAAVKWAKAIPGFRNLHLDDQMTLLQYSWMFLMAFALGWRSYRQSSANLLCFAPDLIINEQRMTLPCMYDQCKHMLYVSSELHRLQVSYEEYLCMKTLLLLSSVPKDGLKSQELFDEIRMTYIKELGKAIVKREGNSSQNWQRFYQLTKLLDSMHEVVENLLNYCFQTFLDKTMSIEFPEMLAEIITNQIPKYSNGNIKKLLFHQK
Kind of data set: Inhibition of human glucocorticoid receptor.

Data set [8] deals with T5, Thyroid hormone receptor beta (Homo sapiens, UniProt P10828).
T5 sequence (P10828 whole entry): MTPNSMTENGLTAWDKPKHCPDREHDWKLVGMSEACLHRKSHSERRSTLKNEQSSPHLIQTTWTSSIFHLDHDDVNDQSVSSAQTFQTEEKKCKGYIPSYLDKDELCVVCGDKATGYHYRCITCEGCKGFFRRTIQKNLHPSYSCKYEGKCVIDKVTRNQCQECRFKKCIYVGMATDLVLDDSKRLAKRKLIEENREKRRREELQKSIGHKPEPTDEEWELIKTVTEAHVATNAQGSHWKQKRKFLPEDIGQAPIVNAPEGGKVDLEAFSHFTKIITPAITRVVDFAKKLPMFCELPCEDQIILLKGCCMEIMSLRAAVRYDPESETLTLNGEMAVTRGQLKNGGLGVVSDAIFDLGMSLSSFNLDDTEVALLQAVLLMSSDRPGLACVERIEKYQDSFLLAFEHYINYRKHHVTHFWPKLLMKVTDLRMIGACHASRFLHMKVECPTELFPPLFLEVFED
Briefly: Inhibition of human thyroid hormone receptor-beta.

The target of data set [9] is T1, Peroxisome proliferator-activated receptor alpha. Kind of data set: Agonist activity at human PPAR-alpha.
Data set [10] deals with Plasma. Described as §1. Format: ADME, cell-free. Particulars: 24 h, 1 µM. The gist of the method:
as §2

For data set [11], the target named is T1, Peroxisome proliferator-activated receptor alpha. Briefly: Antagonist activity at GST-tagged PPAR-alpha (unknown origin) assessed as inhibition of GW7647-induced effect after 2 hrs by TR-FRET assay. Background: Time-resolved FRET reads energy transfer from a long-lived donor to a nearby acceptor.
The next data set has as its system Mus musculus. Kind of data set: Reduction in plasma FGF21 level in C57Bl/6 mouse at 30 mg/kg, ip administered for 4 days followed by fasting for last 48 hrs measured 4 hrs post last dose by ELISA. Format: functional, organism-based. The arrangement: dose 30 mg/kg. The gist of the method:
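C57Bl/6 mice received intraperitoneal drug or saline vehicle daily for four days, with 48 h fasting starting on day 2. Four hours after the final dose, blood was taken by terminal cardiac puncture into EDTA. Plasma FGF21 was measured by ELISA and compared against vehicle by t test.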
For orientation: An ELISA detects its analyte on a solid surface through an enzyme-linked reagent.

Data set [12] has as its system Plasma. Briefly: Drug level in mouse plasma treated with 1 uM 5 after 24 hrs by LC-MS/MS analysis. The format is ADME, cell-free.

≈ marks a conversion by molar mass, not a printed value. Calls of active or inactive are those of the source. The calls are words filed in the database; no cut-off is given here. Where only a bound is given, the exact number is not on record here.

In general, IC50 refers to the point on the concentration scale where inhibition reaches its midpoint. As usually defined, the solubility is the dissolved amount per volume that the medium holds. As usually defined, the AUC is the area under the concentration-time curve, a measure of exposure. The low end stands for less exposure, the high end for more exposure. In general, Cmax refers to the highest concentration seen after dosing. For the molecule `CCn1c(CCCc2ccc(-c3ccc(NS(=O)(=O)c4ccc(-c5ccc(OC)cc5)cc4)cc3)cc2)nn(Cc2ccc(C(C)(C)C)cc2)c1=O`, the IC50 in data set [1] is 4.8 µM; in data set [6], > 100 µM; in data set [7] it was > 100 µM; at Estrogen receptor beta, 34.8 µM; against Glucocorticoid receptor, 32 µM; in data set [8], > 69 µM. In data set [2], the remaining at 24 h, 1 µM was 119%. The same molecule yielded a solubility at 24 h in data set [3] of 0.082 µM (≈ 0.0586 µg/mL). Moreover, in data set [4], the AUC was 23000 ng·h/mL. The molecule also showed a Cmax in data set [5] of 7.2 µM.
For orientation: EC50 means the concentration that produces a half-maximal response. `CCn1c(CCCc2ccc(-c3ccc(NS(=O)(=O)c4ccccc4)cn3)cc2)nn(Cc2ccc(C(C)(C)C)cc2)c1=O`: the values for the EC50 in data set [9] and in data set [11] were > 100 µM and 1.4 µM, respectively. The half-inhibitory concentration (IC50) in [1] was 0.077 µM; in data set [6] it was 6 µM; in [7], 15 µM; on Estrogen receptor beta, 15.2 µM; at Glucocorticoid receptor, 32.5 µM; in data set [8], > 100 µM. The Stability with Plasma [10] turned out to be 140.6%. In data set [3], this molecule showed a solubility at 24 h of 1.5 µM (≈ 0.915 µg/mL). Also, in data set [4], the AUC came to 3400 ng·h/mL. The same molecule displayed a Cmax in data set [5] of 1.2 µM. Moreover, the result in the data set on Mus musculus was Active.
For the molecule `CCn1c(CCCc2ccc(OC(C)(C)C(=O)O)cc2)nn(Cc2ccc(C(C)(C)C)cc2)c1=O`, the Drug metabolism entry in the data set with Plasma [12] is “metabolite_detected”.
